Sampled rows, rich in hits. Any-hit rate of the full collection: about 3.1%.
DENV2 CPE: inhibitors of DENV2 cytopathic effect, primary screen, cell-based, plate reader, single concentration; AID 651640, 2012; DENV2-infected cells, cytopathic effect rescue; hit rate 1.7% among 350,000; CPE inhibition, % at 9.99 µM; in the data active = CPE inhibition above about 20%, passing the limit was not always enough; inconclusive = no clear call, values can overlap the other calls; tested in BHK-21 cells
miR122 inh: miR-122 Renilla sensor signal increase in Huh7, primary screen, miR-122 inhibitor project, cell-based, single point, plate reader; AID 602342, 2012; hit rate 0.3% among 340,000; activation (reporter increase), % at 12.5 µM; Huh7 miR-122 Renilla luciferase sensor, 48 h; neutral wells = 0, positive control = 100;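 active = mean replicate activation score at least 90 and every replicate individually at or above 90; inconclusive = only one of the two criteria met; inactive = neither criterion met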;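 note: higher luciferase means less miR-122 activity so hits act as miR-122 inhibitors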
Ecoli rRNA inh: reduced GFP signal of wild-type E. coli, primary screen, bacterial rRNA inhibitor project, GFP/RFP fluorescence, OD600, single point; E. coli WT GFP vs humanized-ribosome RFP mutants, 24 h; hits give low values; DMSO median 0, no signal -100; GFP signal change (wild-type ribosome), % (test concentration not listed); hit rate 1.6% among 350,000; AID 720706, 2013;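 active = significant combined selectivity score with lowered wild-type GFP, culture density cut under 30%, mutant RFP and density less affected; inactive = any of these conditions unmet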
Cneo AK release: Cryptococcus neoformans cell lysis inducers, primary screen, AK release luminescence, single concentration; C. neoformans lysis, adenylate kinase release luminescence, 4 h; normalised: neutral wells 0, clomiphene wells 100; lysis activity, % at 15 µM; hit rate 0.2% among 360,000; AID 651654, 2012;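 active = mean lysis activity across replicates of at least 80%, whatever share of replicates individually reach that level; inactive = mean lysis activity below 80%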
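read-out = cell lysis signal | test system = log-phase Cryptococcus neoformans yeast cells | input = cells at 5 × 10^6 per mL | medium = fresh YPD growth medium | signal = luminescent adenylate kinase detection reagent | timing = 4 h at 37 °C static, read 1 h later | dosing = single dose | controls = Clomiphene as positive lysis control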
E-sel inducer: E-selectin induction in HUVECs, primary screen, imaging, HUVEC, immunofluorescence imaging, single point; normalized: neutral wells 0, TNF-alpha wells 100; activation, % at 7.58 µM; hit rate 0.37% among 260,000;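 active = mean E-selectin-positive cell signal at least 10% of the positive control, reached in at least 60% of replicates, without over 20% cell loss; inconclusive = no rule given, readout overlaps actives, possibly toxicity-flagged; inactive = the rest, including those meeting only one limit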
Target sequence (P16581 whole entry, looked up): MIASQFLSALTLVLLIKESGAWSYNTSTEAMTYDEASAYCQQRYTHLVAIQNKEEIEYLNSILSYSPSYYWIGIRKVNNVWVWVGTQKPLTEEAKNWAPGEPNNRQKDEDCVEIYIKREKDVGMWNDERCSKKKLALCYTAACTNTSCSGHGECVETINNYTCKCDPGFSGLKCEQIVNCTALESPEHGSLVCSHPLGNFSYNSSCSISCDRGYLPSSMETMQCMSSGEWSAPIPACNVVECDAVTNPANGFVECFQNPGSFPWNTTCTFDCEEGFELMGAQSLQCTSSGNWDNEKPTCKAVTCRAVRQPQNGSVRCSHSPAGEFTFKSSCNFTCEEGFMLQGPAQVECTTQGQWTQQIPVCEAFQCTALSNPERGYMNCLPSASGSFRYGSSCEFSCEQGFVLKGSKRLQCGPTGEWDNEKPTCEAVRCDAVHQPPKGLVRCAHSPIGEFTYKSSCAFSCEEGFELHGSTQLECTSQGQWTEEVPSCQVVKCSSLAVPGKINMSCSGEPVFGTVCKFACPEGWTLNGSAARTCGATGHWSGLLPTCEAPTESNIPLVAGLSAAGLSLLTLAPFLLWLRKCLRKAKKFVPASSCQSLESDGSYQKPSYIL
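Assay system: HUVEC primary endothelial cells. Input: 3,000 HUVEC seeded per well. Doses: one compound dose added by pin transfer. Read-out basis: % PE-positive cells. Benchmarks: TNF-alpha high, DMSO low. Detection: immunofluorescence imaging. Buffer or medium: EGM-2, gelatin.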
A number is an active result; i = inactive; ? = inconclusive; nt = no result given; ! = repeats disagree.

SMILES | DENV2 CPE | miR122 inh | Ecoli rRNA inh | Cneo AK release | E-sel inducer
COC(=O)c1c(C)[nH]c(C(=O)C(C)OC(=O)C2CC(=O)N(CCc3ccccc3)C2)c1C (stereo not drawn) | i | i | nt | i | i
COc1ccc2c3c([nH]c2c1)[C@H](CO)NCC31CCN(C(=O)Cc2ccccc2)CC1 | i | nt | i | nt | i
C[C@H](CO)N1C[C@H](C)[C@H](CN(C)C(=O)c2cnccn2)Oc2ncc(-c3cccc(C#N)c3)cc2C1=O | i | nt | i | i | i
COCC(=O)N(C)C[C@H]1Oc2ncc(C#Cc3ccc(OC)cc3)cc2C(=O)N([C@@H](C)CO)C[C@H]1C | i | i | i | i | i
C[C@@H]1CCCCO[C@H](CN(C)S(=O)(=O)c2ccc(Cl)cc2)[C@@H](C)CN([C@@H](C)CO)C(=O)c2cc(NC(=O)Nc3ccc(C(F)(F)F)cc3)ccc2O1 | 32 | i | i | i | i
Cn1c(SCCOc2ccccc2F)nc2ccccc2c1=O | nt | nt | -28 | nt | i
Cc1ccc(C(O)c2ncc(-c3ccc4ccccc4c3)[nH]2)cc1 (stereo not drawn) | 76 | i | i | i | i
Cc1ccccc1CN1CCN(C(=O)c2cccc3ccccc23)CC1 | i | i | -21.8 | i | nt
Cn1c(CNS(=O)(=O)c2cccc(Cl)c2)cc(=O)n(C)c1=O | i | nt | i | nt | i
F[B-](F)(F)COc1ccccc1 | 36 | i | i | i | nt
CO[C@@H]1CN(C)C(=O)c2cc(NS(C)(=O)=O)ccc2OC[C@H](C)N(C(=O)CN(C)C)C[C@H]1C | i | i | i | i | i
CC(=O)Nc1cccc2c1Cc1cc([N+](=O)[O-])ccc1-2 | ? | i | -19 | nt | i
O=S(=O)(c1ccccc1)N1CCCCN2[C@@H](CO)[C@@H](c3ccc(-c4ccccc4F)cc3)[C@@H]2C1 | i | i | i | i | i
CO[C@H]1CN(C)C(=O)c2ccc(NC(=O)Nc3ccccc3)cc2OC[C@H](C)NC[C@@H]1C | 32 | nt | i | nt | i
CCCCC[C@@H]1C=C(C(=O)O)[C@H](c2ccc3c(c2)OCO3)N1S(=O)(=O)c1ccc(C)cc1 | 31 | i | nt | i | nt
CCCn1c(N)c(C(=O)CN(C)CC(=O)Nc2cc(C)ccc2C)c(=O)[nH]c1=O | 51 | i | i | i | i
CNC[C@H]1OCCCC[C@H](C)Oc2ccc(NC(=O)Cc3ccccc3)cc2C(=O)N([C@H](C)CO)C[C@@H]1C | i | i | i | 108 | i
COC(=O)c1c(N)[nH]c(C(=O)c2ccccc2)c1-c1ccccc1Br | i | nt | i | nt | i
CO[C@H]1CN(C)C(=O)c2cc(NS(=O)(=O)c3ccc(C)cc3)ccc2OC[C@@H](C)N(C)C[C@H]1C | i | i | i | i | i
CC1(C)Cc2c(sc3ncnc(NNC(=S)NCc4ccccc4)c23)CO1 | i | nt | -34 | nt | nt
CCc1nc2ccc(C(=O)NCCCN(C)C)cn2c1N(C)Cc1ccc(OC)cc1 | i | i | i | i | i
COc1ccc(NC(=O)Nc2ccc3c(c2)C(=O)N([C@H](C)CO)C[C@H](C)[C@H](CN(C)C(=O)Nc2ccc(OC)cc2)OCCCC[C@H](C)O3)cc1 | i | i | i | i | i
O=C(/C=C/c1ccccc1[N+](=O)[O-])N1CCN(c2ccc(F)cc2)CC1 | nt | nt | -30.1 | i | nt
N#Cc1c(Nc2ccccc2)[n+]([O-])c2ccc(Cl)cc2[n+]1[O-] | 21 | nt | i | nt | i
N#C/C(=C\c1c[nH]c2ccccc12)C(=O)NCC1CCCO1 (stereo not drawn) | i | nt | i | nt | i
C[C@@H]1CN([C@H](C)CO)C(=O)Cc2cc(NC(=O)Cn3cnnn3)ccc2O[C@H]1CN(C)C(=O)Nc1ccc2c(c1)OCO2 | i | i | i | i | i
CC(=O)Nc1ccc2c(c1)C(=O)N(C)C[C@H](C)[C@@H](CN(C)C)O2 | nt | nt | i | nt | nt
Cc1ccc(N=C2NC(=O)/C(=C\c3ccsc3)S2)c(C)c1 | 96 | i | i | i | nt

Screening results (PubChem BioAssay)
